Data: ChEMBL document CHEMBL2380295, “Structure-activity studies on the side chain of a simplified analog of aplysiatoxin (aplog-1) with anti-proliferative activity” (Bioorg Med Chem, 2013)
Values belong to the molecule of their own block, whether it stands above or below them.

What was measured:
[1] = Octanol-water partition coefficient, log P of the compound by HPLC analysis; assay type: physicochemical
Outline: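 log P was estimated from HPLC retention, with column dead time measured using unretained formamide.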

SNB-75 = test: Growth inhibition of human SNB75 cells after 48 hrs by sulforhodamine B assay; assay type: functional; settings: SNB-75, 48 h
Outline: (§1)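 Yamori 39-line human cancer panel, NCI method with modifications. Cells plated in RPMI 1640 plus 5% FBS, attached overnight, then exposed 48 h to compound at 10^-8, 10^-7, 10^-6, 10^-5 and 10^-4 M. Sulforhodamine B staining read at 525 nm; % growth = 100[(T−T0)/(C−T0)] from duplicate-point averages, with T0 the time-zero absorbance. GI50 is the concentration giving 50.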

DMS-273 = test: Growth inhibition of human DMS273 cells after 48 hrs by sulforhodamine B assay; assay type: functional; settings: DMS-273, 48 h; outline: as §1
NCI-H460 = test: Growth inhibition of human NCI-H460 cells after 48 hrs by sulforhodamine B assay; assay type: functional; settings: NCI-H460, 48 h; outline: as §1
[2] = Growth inhibition of human HBC5 cells after 48 hrs by sulforhodamine B assay; assay type: functional; settings: HBC5, 48 h; outline: as §1
[3] = target: T1, Protein kinase C delta type (Homo sapiens, UniProt Q05655); test: Inhibition of [3H]PDBu binding to PKCdelta-C1A domain peptide (unknown origin)
T1 sequence (Q05655 whole entry, the tested form may be a part): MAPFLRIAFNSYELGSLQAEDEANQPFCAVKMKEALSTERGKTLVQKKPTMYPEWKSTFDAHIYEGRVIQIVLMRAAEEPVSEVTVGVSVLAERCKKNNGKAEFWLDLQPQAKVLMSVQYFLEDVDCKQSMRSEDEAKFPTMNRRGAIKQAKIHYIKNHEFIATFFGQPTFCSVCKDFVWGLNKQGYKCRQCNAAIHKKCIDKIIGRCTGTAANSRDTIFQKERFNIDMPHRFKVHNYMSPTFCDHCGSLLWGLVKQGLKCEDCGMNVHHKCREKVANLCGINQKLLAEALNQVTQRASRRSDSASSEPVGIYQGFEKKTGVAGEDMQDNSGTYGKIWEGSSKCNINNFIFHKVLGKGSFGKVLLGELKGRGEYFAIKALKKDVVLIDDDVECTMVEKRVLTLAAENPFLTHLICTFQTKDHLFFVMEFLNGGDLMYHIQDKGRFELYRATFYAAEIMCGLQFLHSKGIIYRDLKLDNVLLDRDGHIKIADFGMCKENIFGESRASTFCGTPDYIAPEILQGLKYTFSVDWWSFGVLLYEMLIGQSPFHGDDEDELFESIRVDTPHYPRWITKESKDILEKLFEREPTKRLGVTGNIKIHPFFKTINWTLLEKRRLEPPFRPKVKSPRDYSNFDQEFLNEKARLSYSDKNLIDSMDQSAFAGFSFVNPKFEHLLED
Outline: (§2)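 Competitive [3H]PDBu binding used 14 or 40 nM PKCδ C1 peptide and 20 nM [3H]PDBu (19.6 Ci/mmol), in 50 mM Tris-maleate (pH 7.4 at 4 °C) with 50 µg/mL phosphatidylserine, 3 mg/mL bovine γ-globulin and varied inhibitor concentrations. IC50 was taken as 50% inhibition of specific binding. Ki was derived by the Sharkey–Blumberg method.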

[4] = Cytotoxicity against human Raji cells assessed as cell viability at 10^-6 M; assay type: cell-based; settings: read-out: Activity
MCF7 = test: Growth inhibition of human MCF7 cells after 48 hrs by sulforhodamine B assay; assay type: functional; settings: MCF7, 48 h; outline: as §1
OVCAR-4 = test: Growth inhibition of human OVCAR4 cells after 48 hrs by sulforhodamine B assay; assay type: functional; settings: OVCAR-4, 48 h; outline: as §1
NCI-H226 = test: Growth inhibition of human NCI-H226 cells after 48 hrs by sulforhodamine B assay; assay type: functional; settings: NCI-H226, 48 h; outline: as §1
OVCAR-8 = test: Growth inhibition of human OVCAR8 cells after 48 hrs by sulforhodamine B assay; assay type: functional; settings: OVCAR-8, 48 h; outline: as §1
MKN-45 = test: Growth inhibition of human MKN45 cells after 48 hrs by sulforhodamine B assay; assay type: functional; settings: MKN-45, 48 h; outline: as §1
Human gammaherpesvirus 4 [5] = test: Induction of EBV-early antigen expressed in human Raji cells at 10^-6 M after 48 hrs by immunofluorescence assay relative to control; assay type: organism-based; settings: human gammaherpesvirus 4, raji, 1 µM
Outline: (§3)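 Raji B-lymphoblastoid cells (5 × 10^5/mL) in RPMI 1640 with 10% FBS, with 4 mM sodium n-butyrate as synergist and test compound at 10^-7 or 10^-6 M (final DMSO 0.4%). Incubated 48 h at 37 °C under 5% CO2. Smears were stained by indirect immunofluorescence using NPC patient serum and FITC anti-human IgG. At least 500 cells counted; % EA-positive recorded; n = 3, SEM.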

MKN-28 = test: Growth inhibition of human MKN28 cells after 48 hrs by sulforhodamine B assay; assay type: functional; settings: MKN-28, 48 h; outline: as §1
HT-29 = test: Growth inhibition of human HT-29 cells after 48 hrs by sulforhodamine B assay; assay type: functional; settings: HT-29, 48 h; outline: as §1
HCT-15 = test: Growth inhibition of human HCT15 cells after 48 hrs by sulforhodamine B assay; assay type: functional; settings: HCT-15, 48 h; outline: as §1
DU-145 = test: Growth inhibition of human DU145 cells after 48 hrs by sulforhodamine B assay; assay type: functional; settings: DU-145, 48 h; outline: as §1
U-251 = test: Growth inhibition of human U251 cells after 48 hrs by sulforhodamine B assay; assay type: functional; settings: U-251, 48 h; outline: as §1
LOX IMVI = test: Growth inhibition of human LOXIMVI cells after 48 hrs by sulforhodamine B assay; assay type: functional; outline: as §1
SK-OV-3 = test: Growth inhibition of human SKOV3 cells after 48 hrs by sulforhodamine B assay; assay type: functional; settings: SK-OV-3, 48 h; outline: as §1
PC-3 = test: Growth inhibition of human PC3 cells after 48 hrs by sulforhodamine B assay; assay type: functional; settings: PC-3, 48 h; outline: as §1
HCT-116 = test: Growth inhibition of human HCT116 cells after 48 hrs by sulforhodamine B assay; assay type: functional; settings: HCT-116, 48 h; outline: as §1
Human gammaherpesvirus 4 [6] = test: Induction of EBV-early antigen expressed in human Raji cells at 10^-7 M after 48 hrs by immunofluorescence assay relative to control; assay type: organism-based; settings: human gammaherpesvirus 4, raji, 0.1 µM; outline: as §3
A549 = test: Growth inhibition of human A549 cells after 48 hrs by sulforhodamine B assay; assay type: functional; settings: A549, 48 h; outline: as §1
SF-268 = test: Growth inhibition of human SF268 cells after 48 hrs by sulforhodamine B assay; assay type: functional; settings: SF-268, 48 h; outline: as §1
[7] = Growth inhibition of human HCC2998 cells after 48 hrs by sulforhodamine B assay; assay type: functional; settings: HCC 2998, 48 h; outline: as §1
[8] = Cytotoxicity against human Raji cells assessed as cell viability at 10^-7 M; assay type: cell-based; settings: read-out: Activity
DMS-114 = test: Growth inhibition of human DMS114 cells after 48 hrs by sulforhodamine B assay; assay type: functional; settings: DMS-114, 48 h; outline: as §1
SF-295 = test: Growth inhibition of human SF295 cells after 48 hrs by sulforhodamine B assay; assay type: functional; settings: SF-295, 48 h; outline: as §1
KM12 = test: Growth inhibition of human KM12 cells after 48 hrs by sulforhodamine B assay; assay type: functional; settings: KM12, 48 h; outline: as §1
SNB-78 = test: Growth inhibition of human SNB78 cells after 48 hrs by sulforhodamine B assay; assay type: functional; settings: SNB-78, 48 h; outline: as §1
MKN-74 = test: Growth inhibition of human MKN74 cells after 48 hrs by sulforhodamine B assay; assay type: functional; settings: MKN-74, 48 h; outline: as §1
[9] = Growth inhibition of human RXF631L cells after 48 hrs by sulforhodamine B assay; assay type: functional; settings: RXF 631, 48 h; outline: as §1
St-4 = test: Growth inhibition of human St-4 cells after 48 hrs by sulforhodamine B assay; assay type: functional; settings: St-4, 48 h; outline: as §1
OVCAR-3 = test: Growth inhibition of human OVCAR3 cells after 48 hrs by sulforhodamine B assay; assay type: functional; settings: OVCAR-3, 48 h; outline: as §1
[10] = Growth inhibition of human MKN1 cells after 48 hrs by sulforhodamine B assay; assay type: functional; settings: MKN-1, 48 h; outline: as §1
[11] = Growth inhibition of human BSY1 cells after 48 hrs by sulforhodamine B assay; assay type: functional; settings: BSY-1, 48 h; outline: as §1
[12] = target: T1, Protein kinase C delta type; test: Inhibition of [3H]PDBu binding to PKCdelta-C1B domain peptide (unknown origin); outline: as §2
NCI-H23 = test: Growth inhibition of human NCI-H23 cells after 48 hrs by sulforhodamine B assay; assay type: functional; settings: NCI-H23, 48 h; outline: as §1
MKN-7 = test: Growth inhibition of human MKN7 cells after 48 hrs by sulforhodamine B assay; assay type: functional; settings: MKN-7, 48 h; outline: as §1
[13] = Growth inhibition of human HBC4 cells after 48 hrs by sulforhodamine B assay; assay type: functional; settings: HBC4, 48 h; outline: as §1
MDA-MB-231 = test: Growth inhibition of human MDA-MB-231 cells after 48 hrs by sulforhodamine B assay; assay type: functional; settings: MDA-MB-231, 48 h; outline: as §1
ACHN = test: Growth inhibition of human ACHN cells after 48 hrs by sulforhodamine B assay; assay type: functional; outline: as §1
OVCAR-5 = test: Growth inhibition of human OVCAR5 cells after 48 hrs by sulforhodamine B assay; assay type: functional; settings: OVCAR-5, 48 h; outline: as §1
SF-539 = test: Growth inhibition of human SF539 cells after 48 hrs by sulforhodamine B assay; assay type: functional; settings: SF-539, 48 h; outline: as §1
NCI-H522 = test: Growth inhibition of human NCI-H522 cells after 48 hrs by sulforhodamine B assay; assay type: functional; settings: NCI-H522, 48 h; outline: as §1

logP [1]: 4.8
SMILES: CC1(C)CC[C@@H]2CC(=O)O[C@@H](CO)CC(=O)O[C@@H]3C[C@@H](CCCCc4ccccc4)O[C@@]1(C3)O2

SMILES: CC1(C)CC[C@@H]2CC(=O)O[C@@H](CO)CC(=O)O[C@@H]3C[C@@H](CCCCc4cccc(O)c4)O[C@@]1(C3)O2
GI50 (SNB-75): 15.8 µM | GI50 (DMS-273): 12.6 µM | GI50 (NCI-H460): 2.51 µM | GI50 [2]: 17.4 µM

Ki [3]: 0.022 µM
SMILES: C[C@H]1[C@@H]2C[C@@]3(O[C@H](CCC3(C)C)CC(=O)O[C@@H](CO)CC(=O)O2)O[C@@H]1CCCCc1cccc(O)c1

SMILES: CC(=O)Nc1ccc(O)cc1CCCC[C@@H]1C[C@@H]2C[C@@]3(O[C@H](CCC3(C)C)CC(=O)O[C@@H](CO)CC(=O)O2)O1
viability at 1 µM [4]: 60% | logP [1]: 2.3 | GI50 (MCF7): > 100 µM | GI50 (OVCAR-4): > 100 µM | GI50 (NCI-H226): 53.7 µM | GI50 (OVCAR-8): > 100 µM | GI50 (MKN-45): > 100 µM | Activity (Human gammaherpesvirus 4 [5]): 2.1% | GI50 (MKN-28): 87.1 µM | GI50 (HT-29): > 100 µM | GI50 (HCT-15): > 100 µM | GI50 (DU-145): > 100 µM | Ki [3]: 8.7 µM | GI50 (U-251): > 100 µM | GI50 (SNB-75): > 100 µM | GI50 (LOX IMVI): 74.1 µM | GI50 (SK-OV-3): > 100 µM | GI50 (PC-3): > 100 µM | GI50 (HCT-116): > 100 µM | GI50 (DMS-273): 43.7 µM | Activity (Human gammaherpesvirus 4 [6]): 2% | GI50 (A549): > 100 µM | GI50 (SF-268): > 100 µM | GI50 [7]: 72.4 µM | viability at 0.1 µM [8]: 60% | GI50 (NCI-H460): > 100 µM | GI50 (DMS-114): 55 µM | GI50 (SF-295): 60.3 µM | GI50 (KM12): > 100 µM | GI50 (SNB-78): > 100 µM | GI50 (MKN-74): 70.8 µM | GI50 [9]: > 100 µM | GI50 (St-4): > 100 µM | GI50 (OVCAR-3): > 100 µM | GI50 [10]: > 100 µM | GI50 [11]: > 100 µM | Ki [12]: 0.69 µM | GI50 [2]: > 100 µM | GI50 (NCI-H23): > 100 µM | GI50 (MKN-7): > 100 µM | GI50 [13]: > 100 µM | GI50 (MDA-MB-231): > 100 µM | GI50 (ACHN): > 100 µM | GI50 (OVCAR-5): > 100 µM | GI50 (SF-539): > 100 µM | GI50 (NCI-H522): > 100 µM
